# Reference: the RNAGym collection of RNA variant scans (doi:10.1038/s41586-018-0170-7)
# B1: tRNA (parent)
# chain: GUUCCGUUGGCGUAAUGGUAACGCGUCUCCCUCCUAAGGAGAAGACUGCGGGUUCGAGUCCCGUACGGAACG
# Variants of: B1
# Test: yeast fitness, log relative to wild type (ln ratio); higher = fitter; tRNA-Arg(CCU), competitive growth, 37 C, 1 M NaCl
# Procedure, shortened: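 For each genotype, fitness is defined as the natural log of its generation number over the wild type's. The tRNA-Arg(CCU) variant library was on a HIS3 centromeric plasmid in BY4742 with the chromosomal gene removed, and pools were first grown 4 generations in SC-HIS at 30 °C and then ~6.5 generations (~26.5 h) in SC-HIS 1M NaCl at 37 °C. Generations were calculated from OD-scaled log2 output/input frequency, weighted by inverse variance across replicates, using counts from 125 bp paired-end Illumina sequencing.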
row,Variant,yeast fitness (ln)
1,AUUCCGUUGGCGUAAUGGUAACGCGUCUCCCUCCUAAGGAGACGAUUGCGGGUUCGAGUCCCGUAAGGAAUG [G1A A43C C46U C66A C71U],-0.139
2,AUUCCGUUGGCGUAAUGGUAACGCGUCUCCCUCCUAAGGAGACGAUUGCGGGUUCGAGUCCCGUAAGGGAUG [G1A A43C C46U C66A A69G C71U],-0.216
3,AUUCCGUUGGCGUAAUGGUAACGCGUCUCCCUCCUAAGGAGACGAUUGCGGGUUCGAGUCCCGUACGGGUUG [G1A A43C C46U A69G A70U C71U],-0.33
4,AUUCCGUUGGCGUAAUGGUAACGCGUCUCCCUCCUAAGGAGACGAUUGCGGGUUCGAGUCCCGUAUGGGAUG [G1A A43C C46U C66U A69G C71U],-0.295
5,AUUCCGUUGGCGUAAUGGUAACGCGUCUCCCUCCUAAGGAGACGAUUGCGGGUUCGAGUCCCGUAUGGAAUG [G1A A43C C46U C66U C71U],-0.247
6,AUUCCGUUGGCGUAAUGGUAACGCGUCUCCCUCCUAAGGAGACGAUUGCGGGUUCGAGUCCCGUAAGGGGUG [G1A A43C C46U C66A A69G A70G C71U],-0.191
7,AUUCCGUUGGCGUAAUGGUAACGCGUCUCCCUCCUAAGGAGACGAUUGCGGGUUCGAGUCCCGUAUGGAUUG [G1A A43C C46U C66U A70U C71U],-0.323
8,AUUCCGUUGGCGUAAUGGUAACGCGUCUCCCUCCUAAGGAGACGACUGCGGGUUCGAGUCCCGUAUGGGUUG [G1A A43C C66U A69G A70U C71U],-0.338
9,AUUCCGUUGGCGUAAUGGUAACGCGUCUCCCUCCUAAGGAGAAGACUGCGGGUUCGAGUCCCGUACGGGGCG [G1A A69G A70G],-0.137
10,AUUCCGUUGGCGUAAUGGUAACGCGUCUCCCUCCUAAGGAGAAGACUGCGGGUUCGAGUCCCGUACGGGUCG [G1A A69G A70U],-0.0407
11,AUUCCGUUGGCGUAAUGGUAACGCGUCUCCCUCCUAAGGAGACGACUGCGGGUUCGAGUCCCGUAAGGAUUG [G1A A43C C66A A70U C71U],-0.321
12,AUUCCGUUGGCGUAAUGGUAACGCGUCUCCCUCCUAAGGAGACGACUGCGGGUUCGAGUCCCGUAAGGAGCG [G1A A43C C66A A70G],-0.19
13,AUUCCGUUGGCGUAAUGGUAACGCGUCUCCCUCCUAAGGAGACGACUGCGGGUUCGAGUCCCGUAAGGAUCG [G1A A43C C66A A70U],-0.129
14,AUUCCGUUGGCGUAAUGGUAACGCGUCUCCCUCCUAAGGAGACGACUGCGGGUUCGAGUCCCGUACGGGUUG [G1A A43C A69G A70U C71U],-0.366
15,AUUCCGUUGGCGUAAUGGUAACGCGUCUCCCUCCUAAGGAGACGACUGCGGGUUCGAGUCCCGUAAGGAAUG [G1A A43C C66A C71U],-0.275
16,AUUCCGUUGGCGUAAUGGUAACGCGUCUCCCUCCUAAGGAGACGACUGCGGGUUCGAGUCCCGUAUGGAGUG [G1A A43C C66U A70G C71U],-0.235
17,AUUCCGUUGGCGUAAUGGUAACGCGUCUCCCUCCUAAGGAGACGACUGCGGGUUCGAGUCCCGUAUGGAGCG [G1A A43C C66U A70G],-0.236
18,AUUCCGUUGGCGUAAUGGUAACGCGUCUCCCUCCUAAGGAGACGACUGCGGGUUCGAGUCCCGUAUGGAUCG [G1A A43C C66U A70U],-0.21
19,AUUCCGUUGGCGUAAUGGUAACGCGUCUCCCUCCUAAGGAGAAGACUGCGGGUUCGAGUCCCGUACGGGUUG [G1A A69G A70U C71U],-0.44

row,Variant,yeast fitness (ln)
1,AUUCCGUUGGCGUAAUGGUAACGCGUCUCCCUCCUAAGGAGACGACUGCGGGUUCGAGUCCCGUACGGGAUG [G1A A43C A69G C71U],-0.0687
2,AUUCCGUUGGCGUAAUGGUAACGCGUCUCCCUCCUAAGGAGACGACUGCGGGUUCGAGUCCCGUACGGAGUG [G1A A43C A70G C71U],-0.095
3,AUUCCGUUGGCGUAAUGGUAACGCGUCUCCCUCCUAAGGAGAAGACUGCGGGUUCGAGUCCCGUACGGAUUG [G1A A70U C71U],-0.0607
4,AUUCCGUUGGCGUAAUGGUAACGCGUCUCCCUCCUAAGGAGACGACUGCGGGUUCGAGUCCCGUAUGGAAUG [G1A A43C C66U C71U],-0.289
5,AUUCCGUUGGCGUAAUGGUAACGCGUCUCCCUCCUAAGGAGAAGACUGCGGGUUCGAGUCCCGUACGGGACG [G1A A69G],-0.141
6,AUUCCGUUGGCGUAAUGGUAACGCGUCUCCCUCCUAAGGAGACGAUUGCGGGUUCGAGUCCCGUAAGGGGCG [G1A A43C C46U C66A A69G A70G],-0.169
7,AUUCCGUUGGCGUAAUGGUAACGCGUCUCCCUCCUAAGGAGACGAUUGCGGGUUCGAGUCCCGUAAGGGUCG [G1A A43C C46U C66A A69G A70U],-0.113
8,AUUCCGUUGGCGUAAUGGUAACGCGUCUCCCUCCUAAGGAGACGAUUGCGGGUUCGAGUCCCGUAAGGAGUG [G1A A43C C46U C66A A70G C71U],-0.191
9,AUUCCGUUGGCGUAAUGGUAACGCGUCUCCCUCCUAAGGAGACGAUUGCGGGUUCGAGUCCCGUACGGAUUG [G1A A43C C46U A70U C71U],-0.116
10,AUUCCGUUGGCGUAAUGGUAACGCGUCUCCCUCCUAAGGAGACGAUUGCGGGUUCGAGUCCCGUACGGGACG [G1A A43C C46U A69G],-0.261
11,AUUCCGUUGGCGUAAUGGUAACGCGUCUCCCUCCUAAGGAGACGACUGCGGGUUCGAGUCCCGUAAGGAGUG [G1A A43C C66A A70G C71U],-0.164
12,AUUCCGUUGGCGUAAUGGUAACGCGUCUCCCUCCUAAGGAGACGAUUGCGGGUUCGAGUCCCGUAAGGAGCG [G1A A43C C46U C66A A70G],-0.113
13,AUUCCGUUGGCGUAAUGGUAACGCGUCUCCCUCCUAAGGAGACGAUUGCGGGUUCGAGUCCCGUAAGGAUCG [G1A A43C C46U C66A A70U],-0.082
14,AUUCCGUUGGCGUAAUGGUAACGCGUCUCCCUCCUAAGGAGACGAUUGCGGGUUCGAGUCCCGUAAGGGUUG [G1A A43C C46U C66A A69G A70U C71U],-0.36
15,AUUCCGUUGGCGUAAUGGUAACGCGUCUCCCUCCUAAGGAGACGACUGCGGGUUCGAGUCCCGUAUGGGAUG [G1A A43C C66U A69G C71U],-0.377
16,AUUCCGUUGGCGUAAUGGUAACGCGUCUCCCUCCUAAGGAGACGACUGCGGGUUCGAGUCCCGUAUGGGGUG [G1A A43C C66U A69G A70G C71U],-0.293
17,AUUCCGUUGGCGUAAUGGUAACGCGUCUCCCUCCUAAGGAGACGAUUGCGGGUUCGAGUCCCGUAUGGAACG [G1A A43C C46U C66U],-0.151
18,AUUCCGUUGGCGUAAUGGUAACGCGUCUCCCUCCUAAGGAGACGAUUGCGGGUUCGAGUCCCGUAUGGGGCG [G1A A43C C46U C66U A69G A70G],-0.222
